Experimental data from ChEMBL document CHEMBL3232898, “Heterocyclic aminoparthenolide derivatives modulate G(2)-M cell cycle progression during Xenopus oocyte maturation” (Bioorg Med Chem Lett, 2014).
Calls of active or inactive are those of the source. The calls are words filed in the database; no cut-off is given here.

Legend:
Oocyte [1] = experiment: Modulation of G2-M cell cycle progression in Xenopus oocytes assessed as inhibition of progesterone-stimulated maturation by measuring germinal vesicle breakdown at 100 uM measured after overnight incubation; format: functional, cell-based
In short: (§1)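 Isolated Xenopus oocytes (20 per well) were incubated overnight with compound added from DMSO stock (100 µM starting concentration, 1% DMSO final). Next morning GVBD was scored by the appearance of a white spot on the animal pole. Oocytes without spots then received 2 µg/ml progesterone. Time to GVBD was expressed relative to the GVBD50 of DMSO controls, where 1.0 means no change, 2.0 means no maturation and 0.0 means spontaneous GVBD.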

Oocyte [2] = experiment: Modulation of G2-M cell cycle progression in Xenopus oocytes assessed as acceleration of progesterone-stimulated oocyte progression to germinal vesicle breakdown at 5 to 50 uM measured after overnight incubation relative to DMSO-treated control; format: functional; in short: as §1
Oocyte [3] = experiment: Modulation of G2-M cell cycle progression in Xenopus oocytes assessed as acceleration of progesterone-stimulated maturation by measuring germinal vesicle breakdown after overnight incubation; format: functional, cell-based; details: Xenopus laevis; in short: as §1
Oocyte [4] = experiment: Modulation of G2-M cell cycle progression in Xenopus oocytes assessed as effect on phenotype upon progression to GVBD during oocyte maturation in presence of progesterone; format: functional, cell-based; in short: as §1
Oocyte [5] = experiment: Modulation of G2-M cell cycle progression in Xenopus oocytes assessed as delay time to germinal vesicle breakdown at 100 uM measured after overnight incubation in presence of progesterone; format: functional, cell-based; in short: as §1
Oocyte [6] = experiment: Modulation of G2-M cell cycle progression in Xenopus oocytes assessed as induction of spontaneous maturation by measuring germinal vesicle breakdown at 100 uM after overnight incubation in absence of progesterone; format: functional, cell-based; in short: as §1
Oocyte [7] = experiment: Modulation of G2-M cell cycle progression in Xenopus oocytes assessed as induction of oocyte progression to germinal vesicle breakdown by measuring appearance of white spot on animal pole after overnight incubation in absence of progesterone; format: functional, cell-based; in short: as §1
Xenopus [8] = experiment: Activation of progesterone-independent MAPK in Xenopus oocytes assessed as enzyme phosphorylation at 100 uM measured prior to GVBD completion; format: cell-based
In short: (§2)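 Oocytes treated with compound or DMSO were lysed in NP40 buffer with sodium vanadate and protease inhibitors, clarified, run on 10% gels and blotted to nitrocellulose. Blots were blocked in 1% BSA/TBST and probed at 1:1000 with phospho-Cdc2 Tyr15 (inhibitory) and phospho-MAP kinase Thr202/Tyr204 (activating) antibodies, then HRP secondary with ECL detection.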

Xenopus [9] = experiment: Activation of CDK1/Cyclin B (MPF) in Xenopus oocytes assessed as retention of inhibitory phosphorylation of CDK1 at 100 uM measured prior to GVBD completion; format: cell-based; in short: as §2
Xenopus [10] = experiment: Activation of progesterone-independent MAPK in Xenopus oocytes assessed as enzyme phosphorylation at 100 uM measured after GVBD completion; format: cell-based; in short: as §2
Xenopus [11] = experiment: Activation of progesterone-independent MAPK in Xenopus oocytes assessed as de-phosphorylation of MPF at 100 uM measured after GVBD completion; format: cell-based; in short: as §2

Row | Structure (SMILES) | Activity (Oocyte [4]) | also measured
1 | C/C1=C\CC[C@@]2(C)O[C@@H]2[C@H]2OC(=O)[C@@H](CNCCCn3ccnc3)[C@@H]2CC1 |  | inhibition (Oocyte [1]): Active; fold change (FC) (Oocyte [2]): 2; EC50 (Oocyte [3]): < 5 µM
2 | C/C1=C\CC[C@@]2(C)O[C@@H]2[C@H]2OC(=O)[C@@H](CNCc3nc4ccccc4[nH]3)[C@@H]2CC1 | inactive | 
3 | C/C1=C\CC[C@@]2(C)O[C@@H]2[C@H]2OC(=O)[C@@H](Cn3ccnc3C)[C@@H]2CC1 | inactive | 
4 | C/C1=C\CC[C@@]2(C)O[C@@H]2[C@H]2OC(=O)[C@@H](Cn3cnc(CO)c3)[C@@H]2CC1 | inactive | 
5 | C/C1=C\CC[C@@]2(C)O[C@@H]2[C@H]2OC(=O)[C@@H](Cn3cnc([N+](=O)[O-])c3)[C@@H]2CC1 | inactive | 
6 | C/C1=C\CC[C@@]2(C)O[C@@H]2[C@H]2OC(=O)[C@@H](Cn3cnc(C(F)(F)F)c3)[C@@H]2CC1 | inactive | 
7 | C/C1=C\CC[C@@]2(C)O[C@@H]2[C@H]2OC(=O)[C@@H](CNCCN3CCOCC3)[C@@H]2CC1 |  | Activity (Oocyte [5]): Active
8 | C/C1=C\CC[C@@]2(C)O[C@@H]2[C@H]2OC(=O)[C@@H](CNCC3CCNCC3)[C@@H]2CC1 | inactive | 
9 | CSc1nc(NC[C@@H]2C(=O)O[C@H]3[C@H]2CC/C(C)=C/CC[C@@]2(C)O[C@H]32)n[nH]1 | inactive | 
10 | C/C1=C\CC[C@@]2(C)O[C@@H]2[C@H]2OC(=O)[C@@H](Cn3ccnc3)[C@@H]2CC1 | inactive | 
11 | C/C1=C\CC[C@@]2(C)O[C@@H]2[C@H]2OC(=O)[C@@H](CN(C)C)[C@@H]2CC1 | inactive | 
12 | C=C1C(=O)O[C@@H]2C3O[C@]3(C)CC/C=C(\C)CC[C@@H]12 (stereo not given in full) | inactive | 
13 | C/C1=C\CC[C@@]2(C)O[C@@H]2[C@H]2OC(=O)[C@@H](CNc3nc4ccccc4[nH]3)[C@@H]2CC1 |  | Activity (Oocyte [6]): Active; Activity (Oocyte [7]): Dose-dependent effect; Activity (Xenopus [8]): Active; Activity (Xenopus [9]): inactive; Activity (Xenopus [10]): Active; Activity (Xenopus [11]): Active
